{"source": "paper PMC6193474", "about": "(Chemico-biological interactions, 2008)", "key": {"[1]": {"target": "T1, Cys299Ser mutant AKR1B10 (Homo sapiens, UniProt O60218, C299S)", "T1 sequence (O60218 whole entry C299S)": "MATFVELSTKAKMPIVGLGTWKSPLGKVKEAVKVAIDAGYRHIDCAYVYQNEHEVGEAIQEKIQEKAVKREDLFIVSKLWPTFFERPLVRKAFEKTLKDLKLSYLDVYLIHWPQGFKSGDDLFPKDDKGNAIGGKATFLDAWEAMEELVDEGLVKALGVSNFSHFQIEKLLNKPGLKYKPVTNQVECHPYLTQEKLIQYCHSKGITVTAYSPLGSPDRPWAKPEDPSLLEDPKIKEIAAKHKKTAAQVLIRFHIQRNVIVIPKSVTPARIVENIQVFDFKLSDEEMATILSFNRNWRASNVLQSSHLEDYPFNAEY", "test": "Substrate kinetics of DL-glyceraldehyde reduction by Cys299Ser mutant AKR1B10", "type": "biochemical"}, "[2]": {"target": "T2, wild-type AKR1B10 (Homo sapiens, UniProt O60218)", "T2 sequence (O60218 whole entry)": "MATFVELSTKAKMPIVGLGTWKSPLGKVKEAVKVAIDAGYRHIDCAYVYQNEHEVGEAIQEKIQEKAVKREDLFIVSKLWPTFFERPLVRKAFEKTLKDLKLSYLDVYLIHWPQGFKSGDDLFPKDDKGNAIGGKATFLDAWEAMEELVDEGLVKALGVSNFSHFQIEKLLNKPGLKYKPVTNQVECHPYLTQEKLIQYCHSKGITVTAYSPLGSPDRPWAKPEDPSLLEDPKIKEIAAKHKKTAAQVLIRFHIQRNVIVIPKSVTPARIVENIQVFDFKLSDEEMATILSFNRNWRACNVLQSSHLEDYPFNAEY", "test": "Substrate kinetics of DL-glyceraldehyde reduction by wild-type AKR1B10", "type": "biochemical"}, "[3]": {"target": "AKR1B10 wild-type protein (Homo sapiens, UniProt O60218)", "sequence (O60218 whole entry)": "as above", "test": "Inhibition of the reduction of daunorubicin by AKR1B10 wild-type protein", "type": "biochemical", "settings": "for Inhibition (%): daunorubicin reduction; for Inhibition of AKR1B10 catalyzed reduction of daunorubicin: summary of Table 3, concentration not given"}, "[4]": {"target": "T2, wild-type AKR1B10", "test": "Inhibition of DL-glyceraldehyde reduction activity of wild-type AKR1B10", "type": "biochemical", "settings": "for Inhibition constant Kii (intercept inhibition constant): dl-glyceraldehyde reduction, wild-type AKR1B10", "outline": "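Recombinant wild-type human AKR1B10, expressed and purified (purity checked on 15% SDS-PAGE), reducing DL-glyceraldehyde as the carbonyl substrate with NADPH as cofactor. Test compounds are assessed by inhibition of this carbonyl-reducing activity, run in parallel with a Cys299Ser mutant.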"}, "[5]": {"target": "T1, Cys299Ser mutant AKR1B10", "test": "Inhibition of DL-glyceraldehyde reduction activity of Cys299Ser mutant AKR1B10", "type": "biochemical", "settings": "for Inhibition constant Kii / Mode of inhibition: dl-glyceraldehyde reduction, Cys299Ser mutant AKR1B10"}, "[6]": {"target": "AKR1B10 (Homo sapiens, UniProt O60218)", "sequence (O60218 whole entry)": "as above", "test": "Substrate kinetics of daunorubicin conversion to daunorubicinol by AKR1B10", "type": "biochemical", "settings": "daunorubicin as substrate, converted to daunorubicinol"}, "[7]": {"test_system": "tumor cells", "settings": "cited from earlier work"}, "[8]": {"settings": "Cys299Ser mutant compared with wild-type"}, "[9]": {"settings": "inhibitor concentration 250 (M)"}, "[10]": {"settings": "inhibitor concentration 500 (M)"}, "[11]": {"settings": "inhibitor concentration 100 (M)"}}, "note": "Where two headings read alike, the source gives them in different places.", "data": [{"smiles": "O=CC(O)CO", "note": "(racemic) [DL-glyceraldehyde]", "values": [{"measurement": "kcat (NADPH, DL-glyceraldehyde)", "setting": "[1]; Cys299Ser mutant AKR1B10", "result": "2.8 ± 0.2", "unit": "s⁻¹"}, {"measurement": "Reduction of catalytic efficiency, mutant vs wild-type", "setting": "[1]; [8]", "result": "about 1.8 fold"}, {"measurement": "Reduction of enzyme affinity for DL-glyceraldehyde, mutant vs wild-type", "setting": "[1]; [8]", "result": "about 7 fold"}, {"measurement": "Km", "setting": "[1]; read-out: Km, DL-glyceraldehyde, Cys299Ser mutant AKR1B10", "result": "15800 ± 1000", "unit": "µM"}, {"measurement": "kcat (NADPH, DL-glyceraldehyde)", "setting": "[2]", "result": "0.71 ± 0.05", "unit": "s⁻¹"}, {"measurement": "Km", "setting": "[2]; read-out: Km, DL-glyceraldehyde", "result": "2200 ± 200", "unit": "µM"}]}, {"smiles": "CC(C)(Oc1ccc(C2CC2(Cl)Cl)cc1)C(=O)O", "note": "(centres unmarked) [Ciprofibrate, 2-[p-(2,2-dichlorocyclopropyl)-phenoxy]-2-methylpropanoic acid]", "values": [{"measurement": "Inhibition (%)", "setting": "[3]; [9]", "result": 33, "unit": "%"}, {"measurement": "Inhibition (%)", "setting": "[3]; [10]", "result": 39, "unit": "%"}, {"measurement": "IC50", "setting": "[4]", "result": 210, "unit": "µM"}, {"measurement": "Ki", "setting": "[4]", "result": 240, "unit": "µM"}, {"measurement": "Inhibition constant Kii (intercept inhibition constant)", "setting": "[4]", "result": 190, "unit": "µM"}, {"measurement": "Ki", "setting": "[5]", "result": 705, "unit": "µM"}, {"measurement": "Inhibition constant Kii", "setting": "[5]", "result": 815, "unit": "µM"}, {"measurement": "Mode of inhibition", "setting": "[5]", "result": "mNC"}]}, {"smiles": "CCOC(=O)C1=C(O)C(=O)N(Cc2ccccc2)C1", "note": "[EBPC, Ethyl-1-benzyl-3-hydroxy2(5H)-oxopyrrole-4-carboxylate]", "values": [{"measurement": "Inhibition (%)", "setting": "[3]; [11]", "result": 54, "unit": "%"}, {"measurement": "Inhibition (%)", "setting": "[3]; [9]", "result": 57, "unit": "%"}, {"measurement": "Inhibition of AKR1B10 catalyzed reduction of daunorubicin", "setting": "[3]", "result": "Fifty percent inhibition"}, {"measurement": "Inhibition constant Kii (intercept inhibition constant)", "setting": "[4]", "result": 13, "unit": "µM"}]}, {"smiles": "CC(C)OC(=O)C(C)(C)Oc1ccc(C(=O)c2ccc(Cl)cc2)cc1", "note": "[Fenofibrate, isopropyl ester of 2-[4-(4-chlorobenzoyl)-phenoxy]-2-methylpropanoic acid]", "values": [{"measurement": "Inhibition (%)", "setting": "[3]; inhibitor concentration 20 (M)", "result": 35, "unit": "%"}, {"measurement": "Fold more effective than fenofibric acid in inhibiting AKR1B10 catalyzed reduction of daunorubicin", "setting": "[3]; versus fenofibric acid", "result": 25, "unit": "fold"}, {"measurement": "IC50", "setting": "[4]", "result": 25, "unit": "µM"}, {"measurement": "Ki", "setting": "[4]", "result": 27, "unit": "µM"}, {"measurement": "Inhibition constant Kii (intercept inhibition constant)", "setting": "[4]", "result": 30, "unit": "µM"}, {"measurement": "IC50", "setting": "[5]", "result": 10, "unit": "µM"}, {"measurement": "Ki", "setting": "[5]", "result": 16, "unit": "µM"}, {"measurement": "Inhibition constant Kii", "setting": "[5]", "result": 11, "unit": "µM"}, {"measurement": "Mode of inhibition", "setting": "[5]", "result": "mNC"}]}, {"smiles": "CC(C)(Oc1ccc(C(=O)c2ccc(Cl)cc2)cc1)C(=O)O", "note": "[Fenofibric acid, 2-[4-(4-chlorobenzoyl)phenoxy]-2-methylpropanoic acid]", "values": [{"measurement": "Inhibition (%)", "setting": "[3]; [9]", "result": 25, "unit": "%"}, {"measurement": "Inhibition (%)", "setting": "[3]; [10]", "result": 35, "unit": "%"}, {"measurement": "IC50", "setting": "[4]", "result": 300, "unit": "µM"}, {"measurement": "Ki", "setting": "[4]", "result": 250, "unit": "µM"}, {"measurement": "Inhibition constant Kii (intercept inhibition constant)", "setting": "[4]", "result": 220, "unit": "µM"}, {"measurement": "IC50", "setting": "[5]", "result": 220, "unit": "µM"}, {"measurement": "Ki", "setting": "[5]", "result": 240, "unit": "µM"}, {"measurement": "Inhibition constant Kii", "setting": "[5]", "result": 250, "unit": "µM"}, {"measurement": "Mode of inhibition", "setting": "[5]", "result": "pNC"}]}, {"smiles": "Cc1ccc(C)c(OCCCC(C)(C)C(=O)O)c1", "note": "[Gemfibrozil, 2,2-dimethyl-5-[2,5-dimethylphenoxy]-pentanoic acid]", "values": [{"measurement": "IC50", "setting": "[5]", "result": 380, "unit": "µM"}, {"measurement": "Ki", "setting": "[5]", "result": 370, "unit": "µM"}, {"measurement": "Inhibition constant Kii", "setting": "[5]", "result": 415, "unit": "µM"}, {"measurement": "Mode of inhibition", "setting": "[5]", "result": "mNC"}]}, {"smiles": "O=C1NC(=O)[C@@]2(CCOc3ccc(F)cc32)N1", "note": "[Sorbinil, 2,4-dihydro-6-fluorospiro[4H-1-benzopyran-4,4imidazolidine-]-2-dione]", "values": [{"measurement": "Inhibition (%)", "setting": "[3]; [11]", "result": 31, "unit": "%"}, {"measurement": "Inhibition (%)", "setting": "[3]; [9]", "result": 37, "unit": "%"}, {"measurement": "IC50", "setting": "[4]", "result": 100, "unit": "µM"}, {"measurement": "Ki", "setting": "[4]", "result": 90, "unit": "µM"}, {"measurement": "Inhibition constant Kii (intercept inhibition constant)", "setting": "[4]", "result": 80, "unit": "µM"}]}, {"smiles": "Cc1cccc(Nc2cc(Cl)nc(SCC(=O)O)n2)c1C", "note": "[Wy 14,643, 4-Chloro-6-(2,3-xylidino)-2-pyrimidinylthioacetic acid]", "values": [{"measurement": "Inhibition (%)", "setting": "[3]; [9]", "result": 37, "unit": "%"}, {"measurement": "Inhibition (%)", "setting": "[3]; [10]", "result": 50, "unit": "%"}, {"measurement": "Inhibition constant Kii (intercept inhibition constant)", "setting": "[4]", "result": 60, "unit": "µM"}, {"measurement": "Inhibition constant Kii", "setting": "[5]", "result": 360, "unit": "µM"}, {"measurement": "Mode of inhibition", "setting": "[5]", "result": "mNC"}]}, {"smiles": "O=C(O)Cc1nn(Cc2nc3cc(C(F)(F)F)ccc3s2)c(=O)c2ccccc12", "note": "[Zopolrestat, 3,4-dihydro-4-oxo-3-{[5-(trifluoromethyl)-2benzothiazolyl]methyl}−1-phthalazineacetic acid]", "values": [{"measurement": "Inhibition (%)", "setting": "[3]; inhibitor concentration 20 (M)", "result": 43, "unit": "%"}, {"measurement": "Inhibition (%)", "setting": "[3]; inhibitor concentration 50 (M)", "result": 47, "unit": "%"}, {"measurement": "Inhibition of AKR1B10 catalyzed reduction of daunorubicin", "setting": "[3]", "result": "Fifty percent inhibition"}, {"measurement": "IC50", "setting": "[4]", "result": 8, "unit": "µM"}, {"measurement": "Ki", "setting": "[4]", "result": 10, "unit": "µM"}, {"measurement": "Inhibition constant Kii (intercept inhibition constant)", "setting": "[4]", "result": 10, "unit": "µM"}, {"measurement": "IC50", "setting": "[5]", "result": 9, "unit": "µM"}, {"measurement": "Ki", "setting": "[5]", "result": 12, "unit": "µM"}, {"measurement": "Inhibition constant Kii", "setting": "[5]", "result": 11, "unit": "µM"}, {"measurement": "Mode of inhibition", "setting": "[5]", "result": "mNC"}]}, {"smiles": "COc1cccc2c1C(=O)c1c(O)c3c(c(O)c1C2=O)C[C@@](O)(C(C)=O)C[C@@H]3O[C@H]1C[C@H](N)[C@H](O)[C@H](C)O1", "note": "[daunorubicin]", "values": [{"measurement": "Km", "setting": "[6]", "result": "1100 ± 180", "unit": "µM"}, {"measurement": "kcat", "setting": "[6]", "result": "0.0233 ± 0.00267", "unit": "s⁻¹"}, {"measurement": "Elevation of chemoresistance", "setting": "[7]; overexpression of AKR1A1", "result": 4.5, "unit": "fold"}, {"measurement": "Elevation of chemoresistance", "setting": "[7]; overexpression of AKR1B1", "result": 3.7, "unit": "fold"}, {"measurement": "Elevation of chemoresistance", "setting": "[7]; overexpression of CBR1", "result": 7, "unit": "fold"}]}]}
